From ChEMBL document CHEMBL3046830, “Isolation and identification of secondary metabolites of Clitocybe nuda responsible for inhibition of zoospore germination of Phytophthora capsici” (2012) come the findings set out here.

Common to all, as to assay type: functional
Assay [1] concerns Phytophthora capsici. Briefly: Antimicrobial activity against Phytophthora capsici PCM81 assessed as inhibition of zoospore germination at 500 mg/L at 24 degC for 8 hr. The conditions noted are these: for inhibition at 500 µg/mL: PCM81, 8 h. The gist of the method:
(§1)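 P. capsici PCM81 sporangia grown 5 days on 10% V8 agar at 24 °C under a 12 h light–dark cycle. Zoospores released in sterile water for 1 day at 24 °C, then chilled at 4 °C for 1 h. The suspension is mixed 1:1 with the sample in a cavity slide and kept moist; a distilled-water mix is the control. Germination is scored after 8 h at 24 °C, counting 100 spores × 4 replicates, with the experiment run twice and analysed by Duncan's test.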

For assay [2], the system named is Phytophthora capsici. In words: Antimicrobial activity against Phytophthora capsici PCM81 assessed as zoospore germination at 100 ppm at 24 degC for 8 hr. The gist of the method: as §1
In assay [3] the test system is Phytophthora capsici. Briefly: Antimicrobial activity against Phytophthora capsici PCM81 assessed as zoospore germination at 500 ppm at 24 degC for 8 hr. The gist of the method: as §1
In assay [4] the test system is Phytophthora capsici. Briefly: Antimicrobial activity against Phytophthora capsici PCM81 assessed as zoospore germination at 1000 ppm at 24 degC for 8 hr. The gist of the method: as §1

Calls of active or inactive are those of the source. The rule behind the calls is not given here.

The term inhibition denotes the drop in the measured response relative to a control, in per cent.

As for `O=Cc1c[nH]c2ccccc12` [3-FORMYLINDOLE], the inhibition result in assay [1] is “Active”. Further, the Activity in assay [2] was 57%; in assay [3], 0%; in assay [4] it was 0%.
In the case of `O=CC1=CC=C(O)OC1`, in assay [1], the inhibition at 500 µg/mL was found to be 86%. Further, the Activity in assay [2] was 77%; in assay [3], 14.5%; in assay [4] it was 0%.
For `COCC1=C(C)C(=O)C=C(OC)C1=O` the same measures were 97%, 65%, 3% and 0%.
